These results are taken from ChEMBL document CHEMBL1687843, “Detection of NDM-1-producing Klebsiella pneumoniae in Kenya” (2011).

Assay [1] deals with Klebsiella pneumoniae. As to the kind of experiment: Antibacterial activity against carbapenem-resistant Klebsiella pneumoniae isolate 6 expressing beta-lactamase NDM-1 obtained from urethral pus of patient by Etest. Particulars: for MIC: isolate 6, Urethral pus.
In assay [2] the test system is Klebsiella pneumoniae. The experiment in a line: Antibacterial activity against carbapenem-resistant Klebsiella pneumoniae isolate 5 expressing beta-lactamase NDM-1 obtained from urine of patient by liquid microdilution method. Particulars: for MIC: isolate 5, Urine. The format is functional. In outline:
(§1)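 Liquid broth microdilution at 37°C gives the MIC against each clinical isolate; results are interpreted per CLSI guidelines.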
For orientation: Broth dilution looks for growth in wells or tubes with falling amounts of substance.

Assay [3] deals with Klebsiella pneumoniae. As to the kind of experiment: Antibacterial activity against carbapenem-resistant Klebsiella pneumoniae isolate 4 expressing beta-lactamase NDM-1 obtained from urine of patient by Etest. The class given is functional. Particulars: for MIC: isolate 4, Urine. In outline:
(§2)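 Etest strips on Mueller-Hinton agar at 37°C give the MIC against each clinical isolate; susceptibility is interpreted per CLSI guidelines.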

Assay [4] deals with Klebsiella pneumoniae. The experiment in a line: Antibacterial activity against carbapenem-resistant Klebsiella pneumoniae isolate 6 expressing beta-lactamase NDM-1 obtained from urethral pus of patient by liquid microdilution method. Particulars: for MIC: isolate 6, Urethral pus.
Assay [5] has as its system Klebsiella pneumoniae. The experiment in a line: Antibacterial activity against carbapenem-resistant Klebsiella pneumoniae isolate 5 expressing beta-lactamase NDM-1 obtained from urine of patient by Etest. The class given is functional. Particulars: for MIC: isolate 5, Urine. The gist of the method:
as §2

The test system of assay [6] is Klebsiella pneumoniae. As to the kind of experiment: Antibacterial activity against carbapenem-resistant Klebsiella pneumoniae isolate 4 expressing beta-lactamase NDM-1 obtained from urine of patient by liquid microdilution method. The format is functional. Particulars: for MIC: isolate 4, Urine. In outline: as §1
For assay [7], the system named is Klebsiella pneumoniae. As to the kind of experiment: Antibacterial activity against carbapenem-resistant Klebsiella pneumoniae isolate 3 expressing beta-lactamase NDM-1 obtained from urine of patient by liquid microdilution method. The class given is functional. Particulars: for MIC: isolate 3, Urine. In outline: as §1
Assay [8] has as its system Klebsiella pneumoniae. The experiment in a line: Antibacterial activity against carbapenem-resistant Klebsiella pneumoniae isolate 7 expressing beta-lactamase NDM-1 obtained from urine of patient by Etest. The class given is functional. Particulars: for MIC: isolate 7, Urine. In outline:
as §2

Assay [9] deals with Klebsiella pneumoniae. The experiment in a line: Antibacterial activity against carbapenem-resistant Klebsiella pneumoniae isolate 1 expressing beta-lactamase NDM-1 obtained from urine of patient by liquid microdilution method. Particulars: for MIC: isolate 1, Urine. The format is functional. The gist of the method:
as §1

In assay [10] the test system is Klebsiella pneumoniae. The experiment in a line: Antibacterial activity against carbapenem-resistant Klebsiella pneumoniae isolate 1 expressing beta-lactamase NDM-1 obtained from urine of patient by Etest. The class given is functional. Particulars: for MIC: isolate 1, Urine. In outline: as §2
For assay [11], the system named is Klebsiella pneumoniae. As to the kind of experiment: Antibacterial activity against carbapenem-resistant Klebsiella pneumoniae isolate 2 expressing beta-lactamase NDM-1 obtained from urine of patient by liquid microdilution method. The format is functional. Particulars: for MIC: isolate 2, Urine. In outline:
as §1

Assay [12] deals with Klebsiella pneumoniae. As to the kind of experiment: Antibacterial activity against carbapenem-resistant Klebsiella pneumoniae isolate 7 expressing beta-lactamase NDM-1 obtained from urine of patient by liquid microdilution method. Particulars: for MIC: isolate 7, Urine. The format is functional. In outline:
as §1

Assay [13] has as its system Klebsiella pneumoniae. The experiment in a line: Antibacterial activity against carbapenem-resistant Klebsiella pneumoniae isolate 2 expressing beta-lactamase NDM-1 obtained from urine of patient by Etest. The format is functional. Particulars: for MIC: isolate 2, Urine. In outline:
as §2

The test system of assay [14] is Klebsiella pneumoniae. The experiment in a line: Antibacterial activity against carbapenem-resistant Klebsiella pneumoniae isolate 3 expressing beta-lactamase NDM-1 obtained from urine of patient by Etest. Particulars: for MIC: isolate 3, Urine. The class given is functional. The gist of the method: as §2
Assay [15] relates to Escherichia coli. As to the kind of experiment: Antimicrobial activity against Escherichia coli J53 harboring Klebsiella pneumoniae Kp7 beta-lactamase NDM-1. The format is functional. In outline:
(§3)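 Strains: azide-resistant E. coli J53 recipient and its transconjugant. The transconjugant came from conjugation with K. pneumoniae Kp7 donor, selected on ceftazidime (30 µg/ml) plus azide (100 µg/ml). MICs were by Etest on Mueller-Hinton agar and by liquid microdilution at 37°C, interpreted per CLSI.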

Assay [16] concerns Escherichia coli. As to the kind of experiment: Antimicrobial activity against Escherichia coli J53. The class given is functional. The gist of the method: as §3

≈ marks a conversion by molar mass, not a printed value. Calls of active or inactive are those of the source. The calls are words filed in the database; no cut-off is given here.

In the case of `O=C1CN(/N=C/c2ccc([N+](=O)[O-])o2)C(=O)N1`, the result in the assay on Klebsiella pneumoniae [1], in the assay on Klebsiella pneumoniae [2], in the assay with Klebsiella pneumoniae [3], with Klebsiella pneumoniae [4], in the assay on Klebsiella pneumoniae [5] and in the assay on Klebsiella pneumoniae [6] was inactive. The outcome in the assay with Klebsiella pneumoniae [7], with Klebsiella pneumoniae [8], in the assay on Klebsiella pneumoniae [9], with Klebsiella pneumoniae [10], with Klebsiella pneumoniae [11] and in the assay on Klebsiella pneumoniae [12] was inactive. In addition, the outcome with Klebsiella pneumoniae [13] and with Klebsiella pneumoniae [14] was inactive.

One may read the MIC as the least concentration at which growth counts as inhibited. Read a low MIC as inhibition by little substance. For `C[C@@H](O)[C@H]1C(=O)N2C(C(=O)O)=C(S[C@@H]3CN[C@H](C(=O)N(C)C)C3)[C@H](C)[C@H]12` [MEROPENEM], the MIC against Klebsiella pneumoniae [1], against Klebsiella pneumoniae [2], against Klebsiella pneumoniae [3], with Klebsiella pneumoniae [4], against Klebsiella pneumoniae [5] and with Klebsiella pneumoniae [6] was over 32 µg/mL in each case. Further, the MIC against Klebsiella pneumoniae [7] is over 32 µg/mL; in the assay with Escherichia coli [15], 1.5 µg/mL (≈ 3.91 µM); against Klebsiella pneumoniae [8], over 32 µg/mL; with Klebsiella pneumoniae [9], over 32 µg/mL; in the assay with Klebsiella pneumoniae [10], over 32 µg/mL; against Klebsiella pneumoniae [11], over 32 µg/mL. Moreover, the minimal inhibitory concentration (MIC) against Escherichia coli [16] is 0.12 µg/mL (≈ 0.313 µM); in the assay with Klebsiella pneumoniae [12] it was over 32 µg/mL; in the assay on Klebsiella pneumoniae [13] it was over 32 µg/mL; in the assay on Klebsiella pneumoniae [14], over 32 µg/mL.

As for `CN(C)c1cc(NC(=O)CNC(C)(C)C)c(O)c2c1C[C@H]1C[C@H]3[C@H](N(C)C)C(O)=C(C(N)=O)C(=O)[C@@]3(O)C(O)=C1C2=O` [TIGECYCLINE], the minimum inhibitory concentration (MIC) against Klebsiella pneumoniae [1], in the assay on Klebsiella pneumoniae [3], against Klebsiella pneumoniae [5], in the assay on Klebsiella pneumoniae [8], in the assay with Klebsiella pneumoniae [10] and against Klebsiella pneumoniae [13] was 0.5 µg/mL (≈ 0.854 µM) in each case. Besides, the minimum inhibitory concentration (MIC) in the assay on Klebsiella pneumoniae [14] turned out to be 0.5 µg/mL (≈ 0.854 µM).

For `C[C@@H]1O[C@@H]1P(=O)(O)O`, the result in the assay on Klebsiella pneumoniae [1], in the assay on Klebsiella pneumoniae [2], with Klebsiella pneumoniae [3], in the assay on Klebsiella pneumoniae [4], in the assay on Klebsiella pneumoniae [5] and with Klebsiella pneumoniae [6] was inactive. The outcome in the assay on Klebsiella pneumoniae [7], with Klebsiella pneumoniae [8], in the assay with Klebsiella pneumoniae [9], in the assay on Klebsiella pneumoniae [10], in the assay on Klebsiella pneumoniae [11] and in the assay with Klebsiella pneumoniae [12] was inactive. The result in the assay on Klebsiella pneumoniae [13] and with Klebsiella pneumoniae [14] was inactive.

Regarding `C[C@@H](O)[C@H]1C(=O)N2C(C(=O)O)=C(S[C@@H]3CN[C@H](CNS(N)(=O)=O)C3)[C@H](C)[C@H]12` [DORIPENEM], the minimum inhibitory concentration (MIC) with Klebsiella pneumoniae [1], in the assay on Klebsiella pneumoniae [2], in the assay with Klebsiella pneumoniae [3], with Klebsiella pneumoniae [4], with Klebsiella pneumoniae [5] and against Klebsiella pneumoniae [6] was over 32 µg/mL throughout. Besides, the MIC was over 32 µg/mL in the assay on Klebsiella pneumoniae [7]; 1.5 µg/mL (≈ 3.57 µM) with Escherichia coli [15]; over 32 µg/mL with Klebsiella pneumoniae [8]; over 32 µg/mL with Klebsiella pneumoniae [9]; over 32 µg/mL with Klebsiella pneumoniae [10]; over 32 µg/mL with Klebsiella pneumoniae [11]. For the same molecule, the MIC with Escherichia coli [16] is 0.12 µg/mL (≈ 0.285 µM); in the assay on Klebsiella pneumoniae [12], over 32 µg/mL; against Klebsiella pneumoniae [13], over 32 µg/mL; with Klebsiella pneumoniae [14] it was over 32 µg/mL.

For the molecule `O=C(N[C@H](CO)[C@H](O)c1ccc([N+](=O)[O-])cc1)C(Cl)Cl`, the result in the assay with Klebsiella pneumoniae [1], with Klebsiella pneumoniae [2], in the assay with Klebsiella pneumoniae [3], in the assay with Klebsiella pneumoniae [4], in the assay with Klebsiella pneumoniae [5] and with Klebsiella pneumoniae [6] was inactive. Besides, the outcome with Klebsiella pneumoniae [7], with Klebsiella pneumoniae [8], in the assay on Klebsiella pneumoniae [9], in the assay with Klebsiella pneumoniae [10], in the assay with Klebsiella pneumoniae [11] and with Klebsiella pneumoniae [12] was inactive. In addition, the outcome in the assay on Klebsiella pneumoniae [13] and in the assay on Klebsiella pneumoniae [14] was inactive.

As for `C[C@@H](O)[C@H]1C(=O)N2C(C(=O)O)=C(S[C@@H]3CN[C@H](C(=O)Nc4cccc(C(=O)O)c4)C3)[C@H](C)[C@H]12` [ERTAPENEM], the MIC in the assay with Klebsiella pneumoniae [1], against Klebsiella pneumoniae [2], in the assay on Klebsiella pneumoniae [3], in the assay with Klebsiella pneumoniae [4], in the assay with Klebsiella pneumoniae [5] and in the assay with Klebsiella pneumoniae [6] was over 32 µg/mL each time. The MIC against Klebsiella pneumoniae [7] was over 32 µg/mL; in the assay on Escherichia coli [15], 1.5 µg/mL (≈ 3.15 µM); against Klebsiella pneumoniae [8] it was over 32 µg/mL; against Klebsiella pneumoniae [9], over 32 µg/mL; in the assay with Klebsiella pneumoniae [10], over 32 µg/mL; in the assay on Klebsiella pneumoniae [11], over 32 µg/mL. The minimal inhibitory concentration (MIC) against Escherichia coli [16] was 0.12 µg/mL (≈ 0.252 µM); with Klebsiella pneumoniae [12], over 32 µg/mL; against Klebsiella pneumoniae [13] it was over 32 µg/mL; in the assay with Klebsiella pneumoniae [14] it was over 32 µg/mL.

Regarding `C[C@@H](O)[C@H]1C(=O)N2C(C(=O)O)=C(SCCNC=N)C[C@H]12` [IMIPENEM ANHYDROUS], the MIC with Klebsiella pneumoniae [1], in the assay with Klebsiella pneumoniae [2], in the assay on Klebsiella pneumoniae [3], in the assay with Klebsiella pneumoniae [4], with Klebsiella pneumoniae [5] and with Klebsiella pneumoniae [6] was over 32 µg/mL in each case. The MIC in the assay on Klebsiella pneumoniae [7] is over 32 µg/mL; against Escherichia coli [15], 4 µg/mL (≈ 13.4 µM); against Klebsiella pneumoniae [8] it was over 32 µg/mL; in the assay with Klebsiella pneumoniae [9], over 32 µg/mL; in the assay with Klebsiella pneumoniae [10], over 32 µg/mL; in the assay on Klebsiella pneumoniae [11], over 32 µg/mL. The MIC is 0.12 µg/mL (≈ 0.401 µM) against Escherichia coli [16], over 32 µg/mL in the assay with Klebsiella pneumoniae [12], over 32 µg/mL against Klebsiella pneumoniae [13] and over 32 µg/mL in the assay with Klebsiella pneumoniae [14].

Consider `CO[C@H]1/C=C/O[C@@]2(C)Oc3c(C)c(O)c4c(O)c(c(/C=N/N5CCN(C)CC5)c(O)c4c3C2=O)NC(=O)/C(C)=C\C=C\[C@H](C)[C@H](O)[C@@H](C)[C@@H](O)[C@@H](C)[C@H](OC(C)=O)[C@@H]1C` [RIFAMPIN], for which the MIC in the assay on Klebsiella pneumoniae [1], in the assay on Klebsiella pneumoniae [2], against Klebsiella pneumoniae [3], in the assay with Klebsiella pneumoniae [4], against Klebsiella pneumoniae [5] and with Klebsiella pneumoniae [6] was over 32 µg/mL each time. The MIC in the assay with Klebsiella pneumoniae [7], with Klebsiella pneumoniae [8], against Klebsiella pneumoniae [9], in the assay on Klebsiella pneumoniae [10], in the assay on Klebsiella pneumoniae [11] and against Klebsiella pneumoniae [12] was over 32 µg/mL each time. Besides, the MIC with Klebsiella pneumoniae [13] and with Klebsiella pneumoniae [14] was over 32 µg/mL throughout.
